# The list is not random: actives were taken first. Their share in the collection is about 9.6%.
# TNAP inh hi DEA: inhibitors of human TNAP at high phosphate acceptor concentration; P05186; purified TNAP, CDP-star luminescence, 1 M DEA; inhibition, % at 20 µM; actives 0.03% (n = 200,000); AID 1135;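 active = over 50% inhibition of tissue-nonspecific alkaline phosphatase at 20 µM in the single-dose screen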;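 note: plate controls were DMSO wells for no effect and EDTA-quenched wells as full inhibition for full effect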
# Target sequence (P05186 whole entry, looked up): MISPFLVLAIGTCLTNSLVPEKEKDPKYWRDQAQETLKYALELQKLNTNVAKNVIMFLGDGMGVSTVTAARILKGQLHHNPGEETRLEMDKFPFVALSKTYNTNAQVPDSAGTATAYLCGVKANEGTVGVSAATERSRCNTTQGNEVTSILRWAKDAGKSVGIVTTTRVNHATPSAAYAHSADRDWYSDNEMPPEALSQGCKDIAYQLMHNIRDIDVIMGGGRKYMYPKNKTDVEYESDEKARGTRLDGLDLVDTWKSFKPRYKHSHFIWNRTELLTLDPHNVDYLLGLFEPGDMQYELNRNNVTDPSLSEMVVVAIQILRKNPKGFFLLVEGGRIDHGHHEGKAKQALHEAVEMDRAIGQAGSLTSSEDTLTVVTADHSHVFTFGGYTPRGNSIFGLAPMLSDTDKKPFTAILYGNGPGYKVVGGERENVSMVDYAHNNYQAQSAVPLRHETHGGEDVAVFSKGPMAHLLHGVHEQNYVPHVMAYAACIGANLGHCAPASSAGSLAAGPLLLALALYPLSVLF
# HCT116 PTEN-null: suppresses growth of cells with PTEN deletion. HCT116 PTEN-null viability, CellTiter-Glo, 60 h; active compounds read low. viability, % at 10 µM. actives 1.2% (n = 140,000). AID 827;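 active = viability at or below a set limit, 4 SD under the median of all tested compounds, cut at about 3.7% in these data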;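 note: PTEN knockout HCT116 line with beta catenin targeted HCT116 as companion control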
# TNAP inh noacc: blocks human TNAP activity with no phosphate acceptor present; inhibition, % at 20 µM; actives 0.26% (n = 200,000); purified TNAP, CDP-star luminescence, 30 min; P05186; AID 1012;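 active = tissue-nonspecific alkaline phosphatase inhibition above about 50% at 20 µM in the single-dose screen, limit read from the data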;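 note: 0% = DMSO negative control and 100% = EDTA positive control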
# L major viab: inhibitors of Leishmania major promastigote growth. Leishmania major promastigotes, resazurin fluorescence viability. inhibition, % at 10 µM. actives 9% (n = 200,000); in the data active = inhibition above about 50%;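 note: promastigotes grown with compound for 44 hours at 28 °C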
# TNAP act hiacc: TNAP (human) activation, high acceptor. P05186. purified TNAP, CDP-star luminescence, 1 M DEA, 30 min; active compounds read high; 0 = EDTA background, 1 = DMSO-only activity. activation factor at 20 µM. 200,000 tested, under 10 active. AID 1136;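 active = activation factor at least 2 at 20 µM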
#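 Assay system: human TNAP; Input: enzyme diluted 1/800 final; Reagent: CDP-star luminogenic substrate at 100 µM final; Timing: 30 min, room temperature; Signal: luminescence; Evaluation: TNAP activation factor scaled between EDTA and DMSO control wells.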
# bCat KO growth: beta-catenin-lacking colon tumor cell growth suppression; HCT116 beta-catenin knockout viability, CellTiter-Glo, 60 h; active compounds read low; viability, % at 10 µM; actives 1.5% (n = 140,000); AID 818;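 active = viability at or under a set limit, the compound median less 4 SD, cut at about 6% in these data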;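 note: 0% = Hyamine 1622 control at 20 µM and 100% = untreated cell control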
# An asterisk follows results filed as active; . = no result given.
SMILES,TNAP inh hi DEA,HCT116 PTEN-null,TNAP inh noacc,L major viab,TNAP act hiacc,bCat KO growth
CC1CCCN(Cc2nc(Cc3ccccc3Cl)no2)C1 (stereo unspecified),0,.,6,-2,1,.
CCOC(=O)c1cc(-c2ccc3c(c2)OCCO3)n[nH]1,-3,.,84*,-6,1,.
O=C(NCCc1c[nH]c2ccccc12)C1CCC(Cn2c(=S)[nH]c3ccccc3c2=O)CC1 (stereo unspecified),2,64,0,100*,1,53
c1ccc(COc2cccc(CNn3cnnc3)c2)cc1,-4,98,-12,16,1,103
COCCCn1c(SCCc2ccccc2)nc2cc(OC)c(OC)cc2c1=N,-2,.,-19,51*,1,.
Cc1ccc(OCC(=O)N/N=C2/SCC(=O)N2Cc2ccccc2)cc1,0,87,-9,67*,1,88
Cc1ccccc1C(OCCN(C(C)C)C(C)C)c1ccccc1 (stereo unspecified),-1,73,-8,8,1,68
O=C(Cn1c(=O)oc2cc(S(=O)(=O)N3CCCC3)ccc21)NC1CCCc2ccccc21 (stereo unspecified),-11,81,-44,100*,1.1,87
O=C(c1ccc2c(c1)OCCO2)C1CCN(C(=O)c2ccc(F)cc2)CC1,-1,75,-9,21,1,66
CC1CCCC(C)N1/N=C/c1ccc(C#N)cc1 (stereo unspecified),0,.,-10,-7,1,.
Cc1ccc(Nc2nc(CSc3nnc(-c4ccncc4)n3C)cs2)cc1,-1,66,7,2,1,64
CC(=O)N1CCc2c(sc(NC(=O)c3ccc4c(c3)OCCO4)c2C#N)C1,3,29,-5,54*,1,24
O=C(NCc1ccccc1Cl)C1CCN(S(=O)(=O)c2ccc(F)cc2)CC1,-6,.,-18,1,1.1,.
COc1ccc(Sc2nc(-c3ccccn3)ncc2OC)cc1,-4,.,-41,101*,1,.
Cc1cccc(Cn2ccc(NC(=O)c3ccc4c(c3)OCO4)n2)c1,-1,.,-6,60*,1,.
CCOC(Cn1c(-c2ccc(OC)cc2)nc2ccccc21)OCC,-6,80,-18,64*,1.1,76
CC(=O)N1N=C(c2ccco2)CC1c1cccs1 (stereo unspecified),-5,106,-3,-4,1,91
CC(C)c1cccc(OCCCCN(C)C)c1,-3,.,-10,86*,1,.
COC(=O)N/N=C/c1cn(CCCOc2ccccc2)c2ccccc12,8,88,6,54*,0.9,91
Cc1nc2ccccc2nc1OCC(=O)Nc1ccc2ccccc2c1,-5,83,0,59*,1.1,88
CCOC(=O)c1sc(NC(=O)c2cccc(S(=O)(=O)N3c4ccccc4CC3C)c2)cc1C (stereo unspecified),3,69,1,62*,1,58
CCN(CC)CCN1C(=O)c2ccccc2NC1c1ccc(F)cc1 (stereo unspecified),-3,94,-2,7,1,105
CC(NC(=O)c1cc(=O)[nH]c2ccccc12)c1ccccc1 (stereo unspecified),-4,.,-6,7,1,.
Cc1ccccc1CSCCNC(=O)Nc1ccccc1,0,.,-9,9,1,.
CC1CCCCN1C(=O)CN1CCC(c2nc3ccc(Cl)cc3[nH]2)CC1 (stereo unspecified),-6,.,-14,3,1.1,.
SMILES,TNAP inh hi DEA,HCT116 PTEN-null,TNAP inh noacc,L major viab,TNAP act hiacc,bCat KO growth
Cc1noc2ncnc(Oc3ccc(Cl)cc3Cl)c12,-8,.,-8,1,1.1,.
CC(C)CC(=O)NC(c1ccccc1Cl)c1c(O)ccc2ccccc12 (stereo unspecified),3,74,-10,100*,1,67
C=CCNC(=O)c1ccccc1NC(=O)Cc1ccccc1[N+](=O)[O-],-5,98,-5,-3,1,94
CC(C)c1ccc(NC(=O)CSc2ncccc2C(=O)Oc2cccc([N+](=O)[O-])c2)cc1,2,94,-11,-4,1,91
COc1ccc(NC(=O)c2c(Nc3ccccc3)sc(C(=O)c3ccc(F)cc3)c2N)cc1,3,22,0,0,1,16
Fc1ccc(NC(=S)Nc2ccc(F)c(Cl)c2)cc1Cl,-10,6,9,97*,1.1,9
COc1ccccc1C1OC(c2cccc([N+](=O)[O-])c2)=NN1C(C)=O (stereo unspecified),0,.,2,0,1,.
O=C(Nc1ccc2c(c1)CCC2)c1ccc(F)c(S(=O)(=O)N2CCOCC2)c1,-2,72,-14,78*,1,81
CC(C)=C1SC(N2CCN(Cc3ccccc3)CC2)=NC1=O,-8,92,-12,-10,1.1,96
COc1ccc(CC(=O)N(Cc2cc3cc(OC)ccc3[nH]c2=O)C(C)C)cc1,-5,83,-9,94*,1,88
O=C(CSc1nnc(-c2cccs2)o1)Nc1cccc(S(=O)(=O)N2CCCCC2)c1,-2,96,-34,51*,1,94
C=CCc1c(C)nc2ccc(C(=O)OCC)cc2c1Cl,-2,.,2,14,1,.
Cc1ccc(N2C(=O)C3NN=C(C(=O)OCc4ccccc4)C3C2=O)c(C)c1 (stereo unspecified),-3,92,-2,-12,1,92
Cc1c(Cl)cccc1Nc1nc(N)nc(CN2CCCCCC2)n1,0,95,3,81*,1,107
CC(=O)N1CCCc2cc(S(=O)(=O)Nc3ccc(C)cc3C)ccc21,-4,85,-9,-2,1,84
CCOC(=O)c1cnc(SCC(=O)Nc2sc(C)c(C)c2C#N)nc1N,-3,3.1*,-9,0,1,2.8*
CCn1c(=N)n(CC(O)COc2cccc(C)c2)c2ccccc21 (stereo unspecified),-6,40,-6,58*,1.1,32
O=C1CC(N2CCN(C(c3ccccc3)c3ccccc3)CC2)C(=O)N1Cc1ccc(N2CCCC2=O)cc1 (stereo unspecified),-8,76,-9,98*,1.1,72
Fc1ccc(-c2cc(C(F)(F)F)nc(NCc3cccs3)n2)cc1,0,76,-4,-6,1,72
CN1CCN(CCCCOc2ccc(F)cc2)CC1,-5,111,-12,-5,1.1,106
CCCN1CCN(S(=O)(=O)c2ccc3c(c2)OCCO3)CC1,-7,.,-17,19,1.1,.
